ChEMBL document CHEMBL3351394 (J Med Chem, 2014)
Activity calls are given as the source filed them. No cut-off for these calls is given here.

Experiments:
Assay type in all cases: cell-based
Bile acid receptor [1] = target: T1, Bile acid receptor (Homo sapiens, UniProt Q96RI1); test: Agonist activity at human FXR expressed in human HeLa cells assessed as receptor activation by BSEP promoter-driven firefly luciferase reporter gene assay
T1 sequence (Q96RI1 whole entry): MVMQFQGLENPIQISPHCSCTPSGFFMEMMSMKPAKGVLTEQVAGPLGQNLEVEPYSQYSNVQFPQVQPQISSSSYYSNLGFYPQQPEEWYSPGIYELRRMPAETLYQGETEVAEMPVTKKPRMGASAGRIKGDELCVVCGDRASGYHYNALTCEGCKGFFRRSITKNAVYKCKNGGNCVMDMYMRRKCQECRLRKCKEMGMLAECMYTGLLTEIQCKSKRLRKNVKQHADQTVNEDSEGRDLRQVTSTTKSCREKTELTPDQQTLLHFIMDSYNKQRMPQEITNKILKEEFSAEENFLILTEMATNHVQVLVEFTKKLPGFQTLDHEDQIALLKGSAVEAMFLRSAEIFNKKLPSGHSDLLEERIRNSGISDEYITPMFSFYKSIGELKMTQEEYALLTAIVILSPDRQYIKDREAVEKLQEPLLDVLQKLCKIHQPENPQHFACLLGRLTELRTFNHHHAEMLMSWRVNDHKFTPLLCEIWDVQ

[2] = target: T2, Bile acid receptor (Homo sapiens) (UniProt Q96RI1); test: Agonist activity at FXR in human HepG2 cells assessed as induction of BSEP mrNA expression at 3 uM by quantitative PCR method
T2 sequence (whole entry): T1 sequence (Q96RI1 whole entry)
Outline: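 HepG2 cells were seeded at 2 × 10⁶ per well. After 24 h they were switched to MEM with 1% charcoal-stripped FCS, and 24 h later dosed with compound (0.1, 0.3, 1, 3, 10 μM; 0.1% DMSO final) for 24 h. Total RNA was reverse transcribed and analysed by qPCR, GAPDH-normalized, ΔΔCt method. Samples were run in duplicate in ≥4 independent experiments.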

[3] = target: T2, Bile acid receptor (Homo sapiens); test: Antagonist activity at human FXR expressed in human HeLa cells assessed as inhibition of receptor activation by BSEP promoter-driven firefly luciferase reporter gene assay relative to untreated control; conditions: concentration not given here
Outline: (§1)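 HeLa cells were calcium-phosphate transfected with pcDNA3-hFXR, pSG5-hRXR, a BSEP-promoter firefly luciferase (BSEP-pGL3) and pRL-SV40, then kept in 0.5% charcoal-stripped FCS. 24 h post-transfection, compound in 0.1% DMSO was added for 24 h; in antagonist mode it was given in competition with GW4064. Dual-luciferase firefly/renilla RLU gave fold over untreated and activity relative to 3 μM GW4064. Triplicate wells, ≥3 independent runs.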

Bile acid receptor [4] = target: T1, Bile acid receptor; test: Antagonist activity at human FXR expressed in human HeLa cells assessed as inhibition of receptor activation by BSEP promoter-driven firefly luciferase reporter gene assay; outline: as §1
[5] = target: T2, Bile acid receptor (Homo sapiens); test: Agonist activity at human FXR expressed in human HeLa cells assessed as receptor activation at 30 uM by BSEP promoter-driven firefly luciferase reporter gene assay relative to 3 uM GW4064; outline: as §1

| Structure (SMILES) | EC50 (Bile acid receptor [1]; read-out: EC50) [nM] | further results |
| --- | --- | --- |
| COc1ccc(C(=O)Nc2ccc(C)c(C(=O)O)c2)c(NC(=O)c2ccc(C(C)(C)C)cc2)c1 | 87 | – |
| CC(C)(C)c1ccc(C(=O)Nc2cc(Cl)ccc2C(=O)Nc2cccc(C(=O)O)c2)cc1 | 47 | – |
| CC(C)c1onc(-c2c(Cl)cccc2Cl)c1COc1ccc(/C=C/c2cccc(C(=O)O)c2)c(Cl)c1 | – | Activity [2]: 1520% |
| CC(C)(C)c1ccc(C(=O)Nc2ccc(Cl)cc2C(=O)Nc2cccc(C(=O)O)c2)cc1 | – | inhibition [3]: 15%; IC50 (Bile acid receptor [4]): 12300 nM |
| O=C(O)c1cccc(NC(=O)c2ccccc2NC(=O)c2ccc3c(c2)OCO3)c1 | 10000 | – |
| CC(C)(C)c1ccc(C(=O)Nc2cc(Br)ccc2C(=O)Nc2cccc(C(=O)O)c2)cc1 | 48 | – |
| COc1cccc(NC(=O)c2ccccc2NC(=O)c2ccc(C(C)(C)C)cc2)c1 | 380 | – |
| Cc1ccc(C(=O)Nc2ccc(C)c(C(=O)O)c2)c(NC(=O)c2ccc(C(C)(C)C)cc2)c1 | 43 | – |
| CC(C)(C)c1ccc(C(=O)Nc2ccccc2C(=O)Nc2cccc(CC(=O)O)c2)cc1 | 420 | – |
| CC(=O)c1cccc(NC(=O)c2ccccc2NC(=O)c2ccc(C(C)(C)C)cc2)c1 | 480 | – |
| COc1ccc(NC(=O)c2ccc(C(C)(C)C)cc2)c(C(=O)Nc2cccc(C(=O)O)c2)c1 | – | inhibition [3]: 10%; Activity [5]: inactive; IC50 (Bile acid receptor [4]): 15100 nM |
| O=C(O)c1cccc(NC(=O)c2ccccc2NC(=O)c2ccc3c(c2)OCCO3)c1 | 4900 | – |
| COc1cc(NC(=O)c2ccccc2NC(=O)c2ccc(C(C)(C)C)cc2)cc(OC)c1OC | – | Activity [5]: inactive |
| CC(C)(C)c1ccc(C(=O)Nc2ccccc2C(=O)Nc2cc(C(=O)O)ccc2F)cc1 | 480 | – |
| CC(C)(C)c1ccc(C(=O)Nc2ccccc2C(=O)Nc2cccc(C#N)c2)cc1 | 230 | – |
| CC(C)(C)c1ccc(C(=O)Nc2cccc(Cl)c2C(=O)Nc2cccc(C(=O)O)c2)cc1 | – | Activity [5]: inactive |
| Cc1ccc(NC(=O)c2ccc(Cl)cc2NC(=O)c2ccc(C(C)(C)C)cc2)cc1C(=O)O | 110 | – |
| CC(C)(C)c1ccc(C(=O)Nc2ccccc2C(=O)Nc2cccc(C(N)=O)c2)cc1 | 74 | – |
| CC(C)(C)c1ccc(C(=O)Nc2cc([N+](=O)[O-])ccc2C(=O)Nc2cccc(C(=O)O)c2)cc1 | – | Activity [5]: inactive |
| Cc1ccc(NC(=O)c2ccccc2NC(=O)c2ccc(C(C)(C)C)cc2)cc1C(=O)O | 45 | – |
| O=C(/C=C/c1ccccc1)Nc1ccccc1C(=O)Nc1cccc(C(=O)O)c1 | 5200 | – |
| CC(C)(C)c1ccc(C(=O)Nc2ccccc2C(=O)Nc2cccc(C(=O)O)c2)cc1 | 280 | – |

| Structure (SMILES) | EC50 (Bile acid receptor [1]; read-out: EC50) [nM] | further results |
| --- | --- | --- |
| CC(C)(C)c1ccc(C(=O)Nc2ccccc2C(=O)Nc2cccc(-c3nnn[nH]3)c2)cc1 | 2900 | – |
| Cc1ccc(C(=O)Nc2cccc(C(=O)O)c2)c(NC(=O)c2ccc(C(C)(C)C)cc2)c1 | 61 | – |
| O=C(O)c1cccc(NC(=O)c2ccccc2NC(=O)c2cc(C(F)(F)F)cc(C(F)(F)F)c2)c1 | – | Activity [5]: inactive |
| CC(C)(C)c1ccc(C(=O)Nc2ccccc2C(=O)Nc2ccc([N+](=O)[O-])c(C(=O)O)c2)cc1 | – | Activity [5]: inactive |
| CC(C)(C)c1ccc(C(=O)Nc2ccccc2C(=O)Nc2cccc(CCC(=O)O)c2)cc1 | 64 | – |
| Cc1c(NC(=O)c2ccccc2NC(=O)c2ccc(C(C)(C)C)cc2)cccc1C(=O)O | 42 | – |
| CC(C)(C)c1ccc(C(=O)Nc2ccccc2C(=O)Nc2ccc(Cl)c(C(=O)O)c2)cc1 | 280 | – |
| Nc1ccccc1C(=O)Nc1cccc(C(=O)O)c1 | – | Activity [5]: inactive |
| O=C(O)c1cccc(NC(=O)c2ccccc2NC(=O)c2ccc(Br)cc2)c1 | 3700 | – |
| COc1ccc(NC(=O)c2ccccc2NC(=O)c2ccc(C(C)(C)C)cc2)cc1OC | 71 | – |
| CC(C)(C)c1ccc(C(=O)Nc2ccccc2C(=O)Nc2ccc(Br)c(C(=O)O)c2)cc1 | 150 | – |
| O=C(O)c1cccc(NC(=O)c2ccccc2NC(=O)c2ccc(C(F)(F)F)cc2)c1 | 6900 | – |
| CC(C)(C)c1ccc(C(=O)Nc2c(Cl)cccc2C(=O)Nc2cccc(C(=O)O)c2)cc1 | – | Activity [5]: inactive |
| CSc1cccc(NC(=O)c2ccccc2NC(=O)c2ccc(C(C)(C)C)cc2)c1 | 200 | – |
| COc1ccc(NC(=O)c2ccccc2NC(=O)c2ccc(C(C)(C)C)cc2)cc1C(=O)O | 47 | – |
| CC(C)(C)c1ccc(C(=O)Nc2ccccc2C(=O)Nc2cc(C(=O)O)ccc2Cl)cc1 | 1100 | – |
| CC(C)(C)c1ccc(NC(=O)c2ccccc2NC(=O)c2cccc(C(=O)O)c2)cc1 | – | EC50 (Bile acid receptor [1]; hela): Not Active |
| O=C(Cc1ccccc1)Nc1ccccc1C(=O)Nc1cccc(C(=O)O)c1 | – | Activity [5]: inactive |
| O=C(O)c1cccc(NC(=O)c2ccccc2NC(=O)c2ccc(C(F)(F)F)c(F)c2)c1 | 5000 | – |
| Cc1ccc(C(=O)O)cc1NC(=O)c1ccccc1NC(=O)c1ccc(C(C)(C)C)cc1 | – | Activity [5]: inactive |
| COc1ccc(C(=O)O)cc1NC(=O)c1ccccc1NC(=O)c1ccc(C(C)(C)C)cc1 | 4700 | – |
